High-throughput results as filed in PubChem.
Only a selection was taken, and hits are over-represented in it overall.
HCT116 bCat-KO: beta-catenin-lacking colon tumor cell growth suppression. 140,000 compounds, 1.5% hits. HCT116 beta-catenin knockout viability, CellTiter-Glo, 60 h; active compounds read low. viability, % at 10 µM;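 active means viability at or under a set limit, the compound median less 4 SD, cut at about 6% in these data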;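 further: 0% = Hyamine 1622 control at 20 µM and 100% = untreated cell control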
Fibroblast inh: blocks proliferation of human lung fibroblasts; LL 47 human lung fibroblast viability, ATP luminescence; active compounds read low; viability, % at 10 µM; 85,000 compounds, 1.1% hits; AID 719;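 active means viability at or below 50% in the single dose screen; inactive means viability above 50%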;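 further: compound exposure lasted 72 h before the ATP readout; 100% = median luminescence of untreated cell-only wells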
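Benchmarks: Cell-only wells, no compound | Test system: LL 47 human lung fibroblasts, passage 12 or lower | Input: 1,150 cells/well | Measured by: CellTiter-Glo luminescence measuring cellular ATP | Medium: IMEM, 15% FBS supplement | Schedule: Overnight attachment after seeding, then 72 h compound exposure at 37 °C | Doses: Compound addition at 0.1% DMSO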
HUVEC inhibit: blocks proliferation of human endothelial cells; viability, % at 10 µM (by protocol); 86,000 compounds, 1.1% hits; HUVEC proliferation, CellTiter-Glo luminescence, 72 h; active compounds read low;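 active means viability at or below 30%; inactive means viability above 30%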;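 further: 100% = median luminescence of DMSO-only cell control wells on each plate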
PTEN del growth: suppresses growth of cells with PTEN deletion | HCT116 PTEN-null viability, CellTiter-Glo, 60 h; active compounds read low | viability, % at 10 µM | 140,000 compounds, 1.2% hits | AID 827;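 active means viability at or below a set limit, 4 SD under the median of all tested compounds, cut at about 3.7% in these data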;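 further: PTEN knockout HCT116 line with beta catenin targeted HCT116 as companion control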
H69AR growth 86K: growth inhibitors of human H69AR lung tumor cells | 85,000 compounds, 6% hits | AID 598 | H69AR lung tumor viability, ATP luminescence, 72 h; active compounds read low | viability, % at 10 µM;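 active means viability at or below 40%; inactive means viability above 40%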;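 further: multidrug resistant small cell line overexpressing MRP-1 efflux transporter; 100% = mean luminescence of untreated control wells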
Active calls of the source: *; . = not tested or not shown.

SMILES	HCT116 bCat-KO	Fibroblast inh	HUVEC inhibit	PTEN del growth	H69AR growth 86K
Cc1ccc2nc(/C(C#N)=C\c3ccc(N4CCOCC4)o3)[nH]c2c1	76.1	83.9	76.2	61.7	5.5*
CC(C)(C)NC(=O)C(=O)NNC(=O)COc1ccc(Br)cc1	87.3	.	.	91.7	.
O=S(NCc1ccco1)C12CC3CC(CC(C3)C1)C2 (configuration not stated)	89.2	91.7	86.9	83.0	88.3
COc1ccc(Oc2ccc(/C=C/C(=O)c3ccc(O)cc3)cc2[N+](=O)[O-])cc1	1.4*	.	.	1.3*	.
O=C(/C=C/c1ccc(Cl)cc1)c1cccnc1	0.5*	24.8*	62.8	0.7*	38.3*
CCOC(=O)c1cc(C#N)c(SCC(=O)c2cc(C#N)c(SC)nc2C)nc1C	.	.	63.1	.	11.6*
Cc1cc2nc(NC3=NCN(CCCN4CCOCC4)CN3)nc(C)c2cc1C	.	.	78.0	.	83.8
O=C(Nc1ncc(Cc2ccccc2)s1)c1cccs1	81.8	81.3	71.3	68.3	69.3
COc1ccc(-c2cc(C(=O)Nc3c(C)nn(Cc4ccccc4Cl)c3C)no2)cc1	62.2	90.0	88.1	65.1	32.8*
COC(=O)c1ccc2c(c1)NC(=O)C(N1CCCC1)S2 (configuration not stated)	84.9	.	.	83.6	.
Cc1cc(N2CCN(S(=O)(=O)c3ccccc3)CC2)c2ccccc2n1	62.5	98.0	89.3	70.8	89.9
COc1cc2nc(SCc3ccc(Cl)cc3Cl)n(Cc3cccs3)c(=N)c2cc1OC	58.8	.	.	59.0	.
O=c1c2c([nH]c3ccc(Br)cc13)CCCC2	.	94.2	101.5	.	67.8
COCCNc1nnc(SC(C)C(=O)Nc2ccc(-c3nc4ccc(C)cc4s3)cc2)s1 (configuration not stated)	20.9	.	.	5.7	.
CCCCn1nnc(NC(=S)NC(=O)c2ccc(-c3cccc(Cl)c3Cl)o2)n1	93.4	.	.	85.3	.
Cc1cc(C)n(-c2nnc(NC(C)(C)C)nn2)n1	83.5	.	.	95.1	.
COC(=O)C1=C(CN2CCc3ccccc32)NC(=O)NC1c1cc(C)ccc1C (configuration not stated)	57.8	89.4	85.5	40.6	33.8*
COC(=O)c1sc2nc(-c3ccccc3)nc(N3CCN(C)CC3)c2c1C	58.1	79.6	45.7	57.9	70.5
Cc1cc(C)c(C)c(S(=O)(=O)N2CCN(Cc3nc4ccccc4[nH]3)CC2)c1C	68.0	97.6	87.8	73.6	41.6
CC(/C=N/n1cnnc1)=C\c1ccco1	96.1	107.9	97.3	96.6	88.6
COC(=O)/C=C/c1ccsc1NC(C)=O	92.2	.	.	96.8	.
CCCCCOc1ccc(C(=O)NCC(=O)NCC(=O)OCC)cc1	35.9	83.2	56.5	36.1	24.6*
COc1ccc2c(c1OC)C(=O)N1c3ccccc3C(=O)N(c3ccc(F)cc3)C21 (configuration not stated)	61.1	93.2	88.2	75.3	11.8*
CCCCC(CC)Cn1c2nc3ccccc3nc2c2c(=N)oc(C)nc21 (configuration not stated)	4.5*	75.0	2.5*	2.5*	90.4
O=C1CN(C(=O)c2ccccc2)c2ccccc2N1	96.0	107.8	105.5	101.3	83.2
SMILES	HCT116 bCat-KO	Fibroblast inh	HUVEC inhibit	PTEN del growth	H69AR growth 86K
Cc1cc(C)cc(-n2nnnc2SCC(=O)Nc2nc(-c3ccc(F)cc3)cs2)c1	83.3	.	.	88.8	.
COc1ccccc1NC(=O)CSc1nnc(COc2ccc(Cl)cc2)n1Cc1ccco1	71.8	90.9	75.0	70.8	49.9
CCOC(=O)N1CCC(n2c(SCC(=O)N3CCC(C)CC3)nc3ccccc3c2=O)CC1	42.5	104.9	87.6	53.2	30.3*
CC1(C)CC(=O)/C(=C\c2cccc([N+](=O)[O-])c2)C(C)(C)N1	17.9	.	.	8.7	.
COc1ccccc1C(=O)N/C(N)=N/c1nc2ccccc2o1	91.8	102.1	59.3	80.1	14.8*
COC(=O)c1cc(C(=O)Nc2nnc(C3CC3)s2)cc([N+](=O)[O-])c1	81.7	.	.	80.3	.
COc1ccccc1Nc1nc(N)nc(CSc2ncccn2)n1	98.9	100.8	89.1	104.3	87.5
CC(C(=O)Nc1ccccc1-c1ccccc1)N1CCCCC1 (configuration not stated)	75.5	96.5	112.7	82.0	2.6*
CC(Sc1nnc(-c2ccccc2)c(-c2ccccc2)n1)C(=O)N1CCc2ccccc21 (configuration not stated)	70.2	.	.	65.9	.
Cc1ccc(C)c(Cn2c(=O)n(CCCC(=O)NCc3ccco3)c(=O)c3ccccc32)c1	38.1	82.9	85.7	31.2	36.0*
CCOc1cc(C2C(C#N)=C(N)OC(C)=C2C(C)=O)c(Br)c(Br)c1OC(C)C (configuration not stated)	12.3	61.6	31.4	10.5	3.2*
CC(=O)N(C(C)=O)c1ncc2c([nH]c3ccccc32)c1C#N	68.8	72.4	63.1	75.8	37.4*
Cc1ccc(S(=O)(=O)ON2C(=O)c3ccccc3C2=O)c(C)c1	86.2	.	.	92.5	.
COc1ccc2cc(C(N)=O)/c(=N/NC(=O)c3ccco3)oc2c1	80.8	.	.	88.2	.
Cc1ccc(S(=O)(=O)CCC(=O)c2ccc(O)cc2O)cc1	45.1	86.9	86.8	29.6	1.0*
COc1ccc(-c2oc3ncn(CCN4CCOCC4)c(=N)c3c2-c2ccc(OC)cc2)cc1	32.5	84.8	65.5	27.1	16.3*
O=C1COc2ccc(C(=O)CSc3nnnn3-c3ccccc3)cc2N1	101.3	101.8	103.3	96.8	103.3
N#C/C(=C\c1ccc([N+](=O)[O-])o1)c1nc2ccccc2[nH]1	0.7*	.	.	0.6*	.
CCN(CC)c1ccc(NC(=O)c2c(OC)cccc2OC)c(C)c1	93.9	94.3	88.8	92.8	92.4
O=C(Oc1oc(-c2ccco2)nc1C=Nc1ccccc1)c1ccoc1	97.7	86.7	72.1	95.7	38.0*
CCNc1nc(NCC)nc(-n2nc(C)cc2C)n1	94.8	88.9	101.9	88.5	4.7*
Cc1noc(C)c1C(=O)Nc1sc(C)c(-c2ccccc2)c1C#N	85.9	94.9	57.3	94.8	32.0*
O=C(Nc1nc(-c2ccccn2)cs1)c1ccc(Br)s1	7.3	26.8*	24.1*	12.9	13.1*
Cc1sc2nc(SCC(=O)C(C)(C)C)n(Cc3ccco3)c(=O)c2c1C	14.8	49.4*	63.9	18.4	91.9
CCOC(=O)c1nnn(CC(=O)N2N=C(c3ccc(Cl)cc3)CC2c2ccc(OC)cc2)c1C(=O)OCC (configuration not stated)	85.6	80.9	79.8	82.9	73.7
COc1cc(-c2nnc(-c3ccc(N4CCOCC4)cc3)o2)cc(OC)c1OC	74.3	95.0	84.0	76.5	17.1*
CCN(CC)S(=O)(=O)c1ccc(N/N=C/c2cc(OC)ccc2O)nc1	2.7*	.	.	4.8	.
